{"source": "ChEMBL document CHEMBL1140722", "about": "“Inhibition of adenosine deaminase by analogues of adenosine and inosine, incorporating a common heterocyclic base, 4(7)-amino-6(5)H-imidazo[4,5-d]pyridazin-7(4)one” (J Med Chem, 2008)", "key": {"[1]": {"target": "T1, Adenosine deaminase (Bos taurus, UniProt P56658)", "T1 sequence (P56658 whole entry)": "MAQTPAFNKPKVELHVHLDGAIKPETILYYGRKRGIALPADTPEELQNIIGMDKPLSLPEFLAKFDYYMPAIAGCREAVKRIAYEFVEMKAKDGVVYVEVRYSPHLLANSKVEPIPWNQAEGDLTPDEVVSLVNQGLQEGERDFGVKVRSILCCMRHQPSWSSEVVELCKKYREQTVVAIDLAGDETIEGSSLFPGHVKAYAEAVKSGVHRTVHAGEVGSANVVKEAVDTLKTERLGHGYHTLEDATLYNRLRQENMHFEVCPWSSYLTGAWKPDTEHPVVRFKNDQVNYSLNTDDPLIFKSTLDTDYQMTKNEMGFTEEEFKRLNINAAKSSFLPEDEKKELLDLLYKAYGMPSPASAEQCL", "assay": "Inhibition of calf intestine adenosine deaminase", "in_short": "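Calf intestine ADA, 2 × 10-3 unit per assay, at 25 °C and pH 7.4. Adenosine hydrolysis to inosine followed as change in optical density per unit time at 265 nm. Seven adenosine concentrations from 30 to 60 µM were run at each inhibitor level of 5 or 15 µM. Ki derived from Lineweaver–Burk plots (1/V vs 1/S).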"}, "[2]": {"tested_on": "MCF7", "assay": "Cytotoxicity against human MCF7 cells after 5 days by MTT assay", "assay_type": "functional, cell-based", "conditions": "MCF7, 120 h", "in_short": "(§1)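 Cells seeded at 2000/well in complete RPMI1640 and left to attach overnight at 37 °C in 5% CO2. Drug added from 20 mM DMSO stocks, final 0.0001–100 µM, eight replicates each. Exposure was continuous for 5 days, then MTT added and formazan read at 550 nm. IC50 and IC100 taken against vehicle controls and day-0 growth. Three independent experiments.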"}, "[3]": {"assay": "Cytotoxicity against human MCF10A cells after 5 days by MTT assay", "assay_type": "cell-based", "conditions": "MCF-10A, 120 h", "in_short": "as §1"}}}
{"smiles": "N/N=C(\\N)c1c(C(=O)NN)ncn1[C@@H]1O[C@H](CO)[C@@H](O)[C@H]1O", "values": [{"measurement": "Ki", "setting": "[1]", "value": 26.5, "unit": "µM"}]}
{"smiles": "Nc1n[nH]c(=O)c2c1ncn2[C@H]1C[C@H](O)[C@@H](CO)O1", "values": [{"measurement": "Ki", "setting": "[1]", "value": 12.1, "unit": "µM"}, {"measurement": "IC50", "setting": "[2]", "value": "> 100", "unit": "µM"}, {"measurement": "IC50", "setting": "[3]", "value": "> 100", "unit": "µM"}]}
{"smiles": "Nc1n[nH]c(=O)c2ncn([C@H]3C[C@H](O)[C@@H](CO)O3)c12", "values": [{"measurement": "Ki", "setting": "[1]", "value": 52, "unit": "µM"}, {"measurement": "IC50", "setting": "[2]", "value": 97.5, "unit": "µM"}, {"measurement": "IC50", "setting": "[3]", "value": "> 100", "unit": "µM"}]}
{"smiles": "Nc1n[nH]c(=O)c2ncn([C@@H]3O[C@H](CO)[C@@H](O)[C@H]3O)c12", "values": [{"measurement": "Ki", "setting": "[1]", "value": 51.4, "unit": "µM"}, {"measurement": "IC50", "setting": "[2]", "value": 23.5, "unit": "µM"}, {"measurement": "IC50", "setting": "[3]", "value": 82.5, "unit": "µM"}]}
{"smiles": "Nc1n[nH]c(=O)c2c1ncn2[C@@H]1O[C@H](CO)[C@@H](O)[C@H]1O", "values": [{"measurement": "Ki", "setting": "[1]", "value": 10.6, "unit": "µM"}, {"measurement": "IC50", "setting": "[2]", "value": 27.5, "unit": "µM"}, {"measurement": "IC50", "setting": "[3]", "value": 82.5, "unit": "µM"}]}
